Tests used:
[1] = Intrinsic Clearance in mouse liver microsomes; format: ADME, Microsome; details: read-out: CLH
[2] = Inhibition of Class 2A HDAC in human HEK293 cells using Boc-Lys(TFA) as substrate by fluorogenic assay; format: cell-based
[3] = Inhibition of Class 2b HDAC in human HEK293 cells using alpha-tubulin as substrate by fluorogenic assay; format: cell-based
[4] = molecular target: Muscarinic acetylcholine receptor M5 (Homo sapiens) (UniProt P08912); test: Displacement of [3H]4-DAMP from human recombinant M5 receptor at 10 uM incubated for 1 hr by radiometric scintillation counting analysis
How it was run: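 Broad selectivity panel of binding, cellular, functional and enzymatic assays run by a contract lab. Each test was done at a single 10 μM concentration and reported as percent inhibition.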

[5] = molecular target: Voltage-gated inwardly rectifying potassium channel KCNH2 (Homo sapiens, UniProt Q12809); test: Inhibition of human ERG
How it was run: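 hERG affinity was measured on the IonWorks automated electrophysiology platform and reported as Kd.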

[6] = molecular target: Muscarinic acetylcholine receptor M2 (Homo sapiens, UniProt P08172); test: Displacement of [3H]AF-DX384 from human recombinant M2 receptor incubated for 1 hr by radiometric scintillation counting analysis
Cytochrome P450 2C8 = Cytochrome P450 2C8 (Homo sapiens, UniProt P10632); test: Inhibition of CYP2C8 in human liver microsomes using amodiaquine as substrate incubated for 15 mins by LC-MS/MS analysis; format: ADME
[7] = Toxicity in CBAxC57BL/6J mouse assessed as effect on shivering at 10 to 100 mg/kg, po bid for 14.5 days; format: organism-based; details: in vivo, 348 h, dose 10-100 mg/kg, time 14.5 day
How it was run: (§1)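 R6/2 HD mice and wild-type littermates, male and female, were dosed orally b.i.d. at 10, 30 or 100 mg/kg or with vehicle for 14.5 days. Vehicle was 10% (w/v) hydroxypropyl-β-cyclodextrin in 50 mM citrate buffer. Body weight, body temperature, passive observations and active manipulation scores were recorded. Blood and brain were collected 2 h after the final dose.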

[8] = Toxicity in CBAxC57BL/6J mouse assessed as effect on provoked biting at 10 to 100 mg/kg, po bid for 14.5 days; format: organism-based; details: in vivo, 348 h, dose 10-100 mg/kg, time 14.5 day; how it was run: as §1
[9] = Toxicity in CBAxC57BL/6J mouse assessed as effect on touch escape at 10 to 100 mg/kg, po bid for 14.5 days; format: organism-based; details: in vivo, 348 h, dose 10-100 mg/kg, time 14.5 day; how it was run: as §1
[10] = In vivo inhibition of Class 1 HDAC in CBAxC57BL/6J mouse brain assessed as increase in histone H4 acetylation at 30 to 100 mg/kg, po bid for 14.5 days by western blot analysis; format: organism-based; details: 348 h, dose 30-100 mg/kg, time 14.5 day
How it was run: (§2)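 R6/2 and wild-type littermate mice of both sexes were dosed orally b.i.d. for 14.5 days with 10, 30 or 100 mg/kg or vehicle (10% w/v hydroxypropyl-β-cyclodextrin in 50 mM citrate buffer). Half-brains were collected 2 h after the last dose. Dot blots measured global and H4K12 acetylation; Western blots measured H3, H4 and tubulin acetylation. Genotypes were pooled.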

[11] = In vivo inhibition of Class 2B HDAC in CBAxC57BL/6J mouse brain assessed as increase in tubulin acetylation at 30 to 100 mg/kg, po bid for 14.5 days by western blot analysis; format: organism-based; details: 348 h, dose 30-100 mg/kg, time 14.5 day; how it was run: as §2
[12] = molecular target: Histone deacetylase 3/Nuclear receptor corepressor 1 (HDAC3/NCoR1) (Homo sapiens); test: Inhibition of HDAC3/NCOR1 (unknown origin) using Boc-Lys(Ac) as substrate by fluorogenic assay

Chain of Cytochrome P450 2C8 (P10632 whole entry): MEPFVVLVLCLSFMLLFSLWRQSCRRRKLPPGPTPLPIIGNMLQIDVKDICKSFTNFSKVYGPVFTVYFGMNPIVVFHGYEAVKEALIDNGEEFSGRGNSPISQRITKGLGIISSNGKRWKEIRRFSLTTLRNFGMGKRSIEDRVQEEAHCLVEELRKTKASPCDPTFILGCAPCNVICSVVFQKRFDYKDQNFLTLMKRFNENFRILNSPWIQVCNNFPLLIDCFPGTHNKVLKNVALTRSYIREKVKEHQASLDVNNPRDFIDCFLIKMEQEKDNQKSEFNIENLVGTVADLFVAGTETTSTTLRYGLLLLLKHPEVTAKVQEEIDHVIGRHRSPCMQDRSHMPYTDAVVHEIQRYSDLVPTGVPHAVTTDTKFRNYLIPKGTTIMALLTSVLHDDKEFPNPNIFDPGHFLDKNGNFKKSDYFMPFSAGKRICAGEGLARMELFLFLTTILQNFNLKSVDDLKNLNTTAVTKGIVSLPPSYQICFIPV
Chain of Muscarinic acetylcholine receptor M5 (Homo sapiens) (P08912 whole entry): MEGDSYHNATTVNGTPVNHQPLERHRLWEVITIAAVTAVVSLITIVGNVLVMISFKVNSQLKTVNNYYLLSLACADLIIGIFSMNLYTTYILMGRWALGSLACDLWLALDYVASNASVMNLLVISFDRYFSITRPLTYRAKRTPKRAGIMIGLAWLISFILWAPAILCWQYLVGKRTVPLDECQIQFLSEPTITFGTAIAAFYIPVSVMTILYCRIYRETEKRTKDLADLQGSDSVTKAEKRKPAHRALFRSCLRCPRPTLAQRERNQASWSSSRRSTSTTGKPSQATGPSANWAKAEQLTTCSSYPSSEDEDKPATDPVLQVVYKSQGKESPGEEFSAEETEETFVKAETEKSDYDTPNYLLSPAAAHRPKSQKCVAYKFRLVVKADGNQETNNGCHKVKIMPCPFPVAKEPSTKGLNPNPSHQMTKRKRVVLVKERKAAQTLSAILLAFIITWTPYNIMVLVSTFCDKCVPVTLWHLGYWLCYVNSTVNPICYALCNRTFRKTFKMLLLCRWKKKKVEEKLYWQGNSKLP
Chain of Muscarinic acetylcholine receptor M2 (P08172 whole entry): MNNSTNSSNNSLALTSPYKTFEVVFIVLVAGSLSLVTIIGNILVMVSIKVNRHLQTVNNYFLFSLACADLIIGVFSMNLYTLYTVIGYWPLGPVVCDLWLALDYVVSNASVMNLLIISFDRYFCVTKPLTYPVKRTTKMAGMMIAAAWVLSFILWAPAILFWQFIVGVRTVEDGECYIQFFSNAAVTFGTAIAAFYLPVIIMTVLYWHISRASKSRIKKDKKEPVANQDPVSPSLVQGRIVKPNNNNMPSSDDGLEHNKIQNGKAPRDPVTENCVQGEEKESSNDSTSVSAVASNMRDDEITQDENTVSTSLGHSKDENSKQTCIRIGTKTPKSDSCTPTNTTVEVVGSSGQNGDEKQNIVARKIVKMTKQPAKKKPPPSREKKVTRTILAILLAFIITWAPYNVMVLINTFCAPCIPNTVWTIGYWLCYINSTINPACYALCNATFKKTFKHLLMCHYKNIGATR
Chain of Voltage-gated inwardly rectifying potassium channel KCNH2 (Q12809 whole entry): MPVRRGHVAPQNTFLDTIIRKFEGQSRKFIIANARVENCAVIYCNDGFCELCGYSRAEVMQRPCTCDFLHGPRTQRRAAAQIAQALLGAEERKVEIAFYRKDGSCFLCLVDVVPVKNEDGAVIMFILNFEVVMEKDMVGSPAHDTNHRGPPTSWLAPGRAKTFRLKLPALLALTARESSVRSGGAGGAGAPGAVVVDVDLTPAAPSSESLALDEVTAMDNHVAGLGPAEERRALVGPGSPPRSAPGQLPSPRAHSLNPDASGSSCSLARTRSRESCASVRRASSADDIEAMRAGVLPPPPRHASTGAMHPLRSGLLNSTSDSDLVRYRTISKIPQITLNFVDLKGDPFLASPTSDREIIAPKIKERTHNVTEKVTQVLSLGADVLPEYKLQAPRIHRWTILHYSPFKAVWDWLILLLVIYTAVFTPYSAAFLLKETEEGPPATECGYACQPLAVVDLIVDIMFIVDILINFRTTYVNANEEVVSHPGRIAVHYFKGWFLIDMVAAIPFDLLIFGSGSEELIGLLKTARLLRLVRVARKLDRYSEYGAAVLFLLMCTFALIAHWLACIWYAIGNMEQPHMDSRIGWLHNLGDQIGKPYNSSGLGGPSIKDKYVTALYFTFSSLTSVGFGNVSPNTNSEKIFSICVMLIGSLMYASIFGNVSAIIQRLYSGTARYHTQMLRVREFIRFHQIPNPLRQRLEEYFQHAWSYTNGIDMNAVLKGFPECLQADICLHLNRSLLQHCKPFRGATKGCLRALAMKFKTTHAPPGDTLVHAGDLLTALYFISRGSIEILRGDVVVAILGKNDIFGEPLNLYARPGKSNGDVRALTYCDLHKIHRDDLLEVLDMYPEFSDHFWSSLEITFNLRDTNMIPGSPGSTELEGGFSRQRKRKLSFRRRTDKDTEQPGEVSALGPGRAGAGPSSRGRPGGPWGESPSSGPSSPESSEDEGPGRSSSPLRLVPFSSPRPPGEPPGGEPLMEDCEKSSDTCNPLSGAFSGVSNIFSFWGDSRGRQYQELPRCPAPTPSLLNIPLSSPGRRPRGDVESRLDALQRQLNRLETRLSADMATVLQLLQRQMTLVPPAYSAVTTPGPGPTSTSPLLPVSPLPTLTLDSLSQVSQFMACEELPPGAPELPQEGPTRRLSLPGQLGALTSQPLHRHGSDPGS

CLint scaled [1]: 86 mL/min/kg
IC50 [2]: 0.01 µM
IC50 [3]: > 29 µM
inhibition [4]: > 80%
Kd [6]: > 5 µM
IC50 (Cytochrome P450 2C8): > 50 µM
IC50 [12]: 10 µM
SMILES: C[C@H](CN1CCC[C@@H]1C)NC(=O)c1ccc(-c2noc(C(F)(F)F)n2)cc1
Kd [5]: 3.9 µM
Activity [7]: Non-Toxic
Activity [8]: Non-Toxic
Activity [9]: Non-Toxic
Activity [10]: Toxic
Activity [11]: Toxic
